According to the EternaBench riboswitch data:

System: MS2 coat protein
Experiment: apparent Kd, MS2 coat protein; higher = weaker binding; RNA-MaP array; FMN 200 µM where present
How it was run: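 Designs were transcribed by stalled E. coli RNA polymerase on Illumina sequencing-chip clusters. They were titrated with SNAP-549-labelled MS2 coat protein from 0.7 or 1.5 nM, doubling to 3 µM, without and then with constant ligand. Buffer: 100 mM Tris-HCl pH 7.5, 80 mM KCl, 4 mM MgCl2, BSA, DTT, yeast tRNA, Tween-20. Green signal was normalised to red-channel RNA signal and control-cluster median Fmax. Apparent Kd is the median of filtered per-cluster binding-curve fits.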

[1] = designed as: OFF switch for flavin mononucleotide, no ligand
[2] = ligand present: flavin mononucleotide, designed as: OFF switch for flavin mononucleotide
[3] = designed as: ON switch for flavin mononucleotide, no ligand
[4] = ligand present: flavin mononucleotide, designed as: ON switch for flavin mononucleotide

“ACCAUUUACUAAUCGUCUAUACAUGAGGAUCACCCAUGUUAUGAGGAUAUCGUCGUGAAACACGACGAGAAGGCAUAGCAUUCG” was tested. Which “apparent Kd” value [1] did it give?
Its value is 32.2 nM.

And the “apparent Kd” value [2]?
Its value is 132 nM.

How did the “apparent Kd” value [1] turn out when “UUUCCGCGAGGAUAUGCGGGUUGUGCUUUUCAUUUUUUAUAACAUGAGGAUCACCCAUGUAGAAGGUGCUUCUU” was run?
Its value is 186 nM.

What about the “apparent Kd” value [2] of the same sequence?
The value was 166 nM.

For “AAAUAACUAGGAUAUCGAGGCACAGACAUGAGGAUCACCCAUGUGUGGUCUUCGUGCUUACGAGAAGGAGUACGGC”, which “apparent Kd” value [1] is on record?
Its value is 672 nM.

What about the “apparent Kd” value [2] of the same sequence?
Its value is 274 nM.

Which results are given for “UUAUGUGGCGUAGGAUAUCAUUAGAUUUGUAAUUUAAUUGUAAUUUCCAUAUGAGAAGGACGUAUACAUGAGGAUCACCCAUGU”?
apparent Kd [1]: 14.8 nM; apparent Kd [2]: 17.7 nM

How did the “apparent Kd” value [1] turn out when “UUAUGGCUAGGAUAUGCACGUGCAUGUUCAAGUCAAAGAAGACAUGAGGAUCACCCAUGUAGAAGGAGCGGUAC” was run?
Its value is 37.8 nM.

And the “apparent Kd” value [2]?
The value was 24.2 nM.

For “GCCCUCGCUGAGGAUAUUAUCUGGUUCGAUUGAUAAGAAGGCAGUACAUGAGGAUCACCCAUGUGGUUCGUCCG”, which “apparent Kd” value [1] is on record?
The value was 76.7 nM.

And the “apparent Kd” value [2]?
Its value is 363 nM.

With “CCGGAAAUGGAGGAUAUAGGAGUCGAUAGACACCUAGAAGGUCAUACAUGAGGAUCACCCAUGUGUCCUACCGG” as the sequence, how does the “apparent Kd” value [1] read?
The value was 17.2 nM.

What about the “apparent Kd” value [2] of the same sequence?
The value was 19.1 nM.

Which “apparent Kd” value [3] does the source give for “GGUGCACGCACAGGAUAUCCGGCGACGCUCGUCGGAGAAGGGUGACAUGAGGAUCACCCAUGUACGUGCAACUCAGUUUGAGAG” here?
The value was 35.7 nM.

What about the “apparent Kd” value [4] of the same sequence?
The value was 28.1 nM.

“CCCAUGUUAGGAUAUAUGGAAGGGCGCACGUGCACCCUAAGGUAGAAGGGACAUGAGGAUCACCCAUGUAAUAA” was tested. Which “apparent Kd” value [1] did it give?
The value was 152 nM.

And the “apparent Kd” value [2]?
Its value is 228 nM.

Which results are given for “CCAUCGAGUGUGAGGAUAUGCUGUUCCUUGGAGCAGCAGAAGGCACAUGAGGAUCACCCAUGUGGAUACGGUGG”?
apparent Kd [1]: 34.3 nM; apparent Kd [2]: 251 nM

With “UGAUCGAGAGAUCUUAGAUUCUGCAAGGAUAUGCAAGAGUUGCGCUUUACAUGAGGAUCACCCAUGUAGAAGGUGUAGAGUCUA” as the sequence, how does the “apparent Kd” value [1] read?
Its value is 6.27 nM.

And the “apparent Kd” value [2]?
The value was 6.62 nM.

What does the source list for “GUAUUUUUACAGAAGGUGUAUUACAUGAGGAUCACCCAUGUUUUAUGGAAUAAAGAUUUUAUUUACAAGGAUAUGUACUAUUUU”?
apparent Kd [3]: 31.7 nM; apparent Kd [4]: 20.6 nM

What does the source list for “CUGUCCCAAGGAUAUACAUCAGUCCCAGGGUGCCGCAUAAGACAUGAGGAUCACCCAUGUAGAAGGUGGAGACC”?
apparent Kd [1]: 96.7 nM; apparent Kd [2]: 92.6 nM

For “CAGCGCUGUCGAGAGGAUAUGCGGUGAUGGACAUGAGGAUCACCCAUGUUAGCGGUAGCAUUACGGUAGAAGGCUCUACAGCUGC”, which “apparent Kd” value [3] is on record?
The value was 31 nM.

What about the “apparent Kd” value [4] of the same sequence?
The value was 13.2 nM.

With “GGGCCGUUGCAGAAGGCCGGCGGGCUUGGCGCCGGAGGAUAUGCAUGUGCACAUGAGGAUCACCCAUGUGCCAGCCCGGAGGGA” as the sequence, how does the “apparent Kd” value [3] read?
Its value is 6.56 nM.

And the “apparent Kd” value [4]?
Its value is 5.9 nM.

For “UUCGGACUAUCAGGAUAUGGUGUAGCCUAGUAAAGGACAUGAGGAUCACCCAUGUACCAUUGGUACCAGAAGGGAUGAUCCUAC”, which “apparent Kd” value [3] is on record?
The value was 29.9 nM.

And the “apparent Kd” value [4]?
The value was 24.9 nM.

How did the “apparent Kd” value [1] turn out when “UUCUUUCCUCAUGUACAUGAGGAACAUGAGGAUCACCCAUGUAGAAGGAUUUCCAUUAAAUUAAAAUAGGAUAUACAUAUAUUU” was run?
The value was 18.6 nM.

And the “apparent Kd” value [2]?
Its value is 16.7 nM.

How did the “apparent Kd” value [3] turn out when “UUAUUUAUACAAGGAUAUCAAUUAUAUACACAUCCUACAUGAGGAUCACCCAUGUUUUAUUUUUUUGAGAAGGUGUAUUGUCGG” was run?
Its value is 21.2 nM.

And the “apparent Kd” value [4]?
The value was 27.6 nM.

“CACAAGUAUAACGAUUUCAAGGCACAGGAUAUGAGUGUGCACAUGAGGAUCACCCAUGUUAUAACUUAGAAGGGUGACCAUCGC” was tested. Which “apparent Kd” value [3] did it give?
The value was 402 nM.

And the “apparent Kd” value [4]?
The value was 433 nM.

For “CUAGCGUAUGUAGGAUAUCGGACUGUUUCAGUCUGAGAAGGACAUGAGGAUCACCCAUGUAUAGCUACGUGAGUAGCUCGCUAG”, which “apparent Kd” value [1] is on record?
The value was 20.4 nM.

And the “apparent Kd” value [2]?
The value was 32.4 nM.

Which “apparent Kd” value [1] does the source give for “CGCUCAAGAGAGAAGGAUUGAAUCAGAAGGCGUUACAUGAGGAUCACCCAUGUAUAGUAGUGUAACGAGGAUAUGAAAUGAGCG” here?
The value was 133 nM.

What about the “apparent Kd” value [2] of the same sequence?
Its value is 437 nM.

What does the source list for “GUGUUACAUGAGGAUCACCCAUGUGAGGAUAUCAUGCUUCGUAGUAAACUACGAAGUGUGAGAAGGCACAUGAC”?
apparent Kd [1]: 265 nM; apparent Kd [2]: 806 nM

How did the “apparent Kd” value [1] turn out when “CCCUAGGUAGGAUAUACUUGGGCUCGGCUGAUGUGCCUAAAACAUGAGGAUCACCCAUGUAGAAGGACUAAGGC” was run?
The value was 12.4 nM.

What about the “apparent Kd” value [2] of the same sequence?
The value was 10.8 nM.

Which results are given for “UGCACGAGGCAAGGAUAUGCUGACAUGAGGAUCACCCAUGUGAGCAUGGGUCUGGUACGGGAUCAGCAGAAGGUGCACCGAGGU”?
apparent Kd [1]: 36.8 nM; apparent Kd [2]: 27.4 nM

Which “apparent Kd” value [1] does the source give for “GGUGCUGUGUAGAAGGCAGAUCUGAUUCAGAUCUGAGGAUAUACAUGAGGAUCACCCAUGUUAAGCACCAGCACGAGAGUGCAA” here?
Its value is 5.8 nM.

And the “apparent Kd” value [2]?
The value was 8.54 nM.

Which results are given for “CCGGAAAUAGAGGAUAUCGUACUGGAUACAGUACGAGAAGGCUAUACAUGAGGAUCACCCAUGUGUCCUACCGG”?
apparent Kd [1]: 16.9 nM; apparent Kd [2]: 36 nM

For “CCUAUGUGAGGAUAUCACUGGUCUUUUCAUUGGAUGAUUAGUGAGAAGGCACAUGAGGAUCACCCAUGUCGGUG”, which “apparent Kd” value [1] is on record?
The value was 28.9 nM.

And the “apparent Kd” value [2]?
The value was 24.2 nM.
